Laboratory results: ChEMBL document CHEMBL1126705, “16 beta-([18F]fluoro)estrogens: systematic investigation of a new series of fluorine-18-labeled estrogens as potential imaging agents for estrogen-receptor-positive breast tumors” (J Med Chem, 1993)

What was measured:
[1] = Partition coefficient (logP); assay type: physicochemical; settings: octanol/water
Method in brief: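 Octanol/water log P estimated from log k'w measured by reversed-phase HPLC (Minick method) on a C8 silica column.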

[2] = molecular target: T1, Alpha-fetoprotein (Rattus norvegicus) (UniProt P02773); experiment: Relative binding affinity for Alphafetoprotein
T1 sequence (whole entry): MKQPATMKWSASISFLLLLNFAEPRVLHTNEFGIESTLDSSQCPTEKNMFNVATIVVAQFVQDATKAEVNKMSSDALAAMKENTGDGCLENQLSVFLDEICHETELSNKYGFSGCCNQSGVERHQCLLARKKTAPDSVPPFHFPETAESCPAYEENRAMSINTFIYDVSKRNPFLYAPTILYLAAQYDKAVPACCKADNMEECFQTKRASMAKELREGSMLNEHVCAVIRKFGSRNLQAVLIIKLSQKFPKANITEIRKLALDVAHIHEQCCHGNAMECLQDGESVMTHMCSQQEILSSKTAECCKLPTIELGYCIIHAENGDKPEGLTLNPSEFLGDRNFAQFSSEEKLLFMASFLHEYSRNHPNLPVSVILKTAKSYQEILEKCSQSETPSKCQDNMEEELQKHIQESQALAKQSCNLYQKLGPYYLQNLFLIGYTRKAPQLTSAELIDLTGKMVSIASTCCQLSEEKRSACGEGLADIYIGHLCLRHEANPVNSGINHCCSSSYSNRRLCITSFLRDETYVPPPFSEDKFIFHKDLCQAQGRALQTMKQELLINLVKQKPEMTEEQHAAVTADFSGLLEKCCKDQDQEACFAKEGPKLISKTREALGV

[3] = molecular target: T2, Sex hormone-binding globulin (Homo sapiens) (UniProt P04278); experiment: Relative binding affinity against sex steroid binding protein (SBP)
T2 sequence (whole entry): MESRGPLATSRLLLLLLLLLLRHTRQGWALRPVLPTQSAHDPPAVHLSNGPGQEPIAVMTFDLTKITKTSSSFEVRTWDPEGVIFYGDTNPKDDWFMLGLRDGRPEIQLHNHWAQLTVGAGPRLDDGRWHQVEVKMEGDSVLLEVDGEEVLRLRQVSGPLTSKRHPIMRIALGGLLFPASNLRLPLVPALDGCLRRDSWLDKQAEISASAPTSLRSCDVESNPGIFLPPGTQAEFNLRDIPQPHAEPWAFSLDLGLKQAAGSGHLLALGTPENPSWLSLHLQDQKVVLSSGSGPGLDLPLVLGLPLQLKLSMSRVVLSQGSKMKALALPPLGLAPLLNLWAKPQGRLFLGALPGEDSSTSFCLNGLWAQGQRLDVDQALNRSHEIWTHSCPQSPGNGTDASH

[4] = molecular target: T3, Estrogen receptor (Rattus norvegicus) (UniProt P06211+Q62986)
[5] = molecular target: T3, Estrogen receptor (Rattus norvegicus); remark: listed apart in the source

Row | logP [1] | relative binding affinity (RBA) [2] | relative binding affinity (RBA) [3] | NSB [4] | BSI [5] | Compound
1 | 3.42 | 3.51 | 1.81 |  |  | C#C[C@]1(O)CC[C@H]2[C@@H]3CCc4cc(O)ccc4[C@H]3CC[C@@]21C [ETHINYL ESTRADIOL]
2 | 3.26 | 100 | 100 |  |  | C[C@]12CC[C@@H]3c4ccc(O)cc4CC[C@H]3[C@@H]1CC[C@@H]2O [ESTRADIOL]
3 | 2.72 | 0.26 | 1.72 | 0.57 | 151 | CO[C@H]1C[C@]2(C)[C@@H](O)CC[C@H]2[C@@H]2CCc3cc(O)ccc3[C@H]21
4 | 3.01 | 0.023 | 0.071 | 0.76 | 243 | C#C[C@]1(O)CC[C@H]2[C@@H]3CCc4cc(O)ccc4[C@H]3[C@@H](OC)C[C@@]21C [MOXESTROL]
